Common to all, as to assay type: functional
Test [1] has as its system Mycobacterium tuberculosis. The test can be described thus: Antimycobacterial activity against multidrug sensitive Mycobacterium tuberculosis H37Rv CNCTC 331/88 assessed as bacterial growth inhibition incubated for 14 days by two-fold serial dilution method. Conditions: H37Rv CNCTC 331/88, 336 h, time 14 day.
The test system of test [2] is Mycobacterium tuberculosis. Nature of the test: Antimycobacterial activity against Mycobacterium tuberculosis H37Rv CNCTC 331/88 assessed as bacterial growth inhibition incubated for 21 days by two fold serial dilution method. The following applies: H37Rv CNCTC 331/88, 504 h, time 21 day.
In test [3] the test system is Mycobacterium avium. The test can be described thus: Antimycobacterial activity against INH/RIF/rifabutin/OFX/EMB resistant Mycobacterium avium CNCTC 330/88 assessed as bacterial growth inhibition incubated for 14 days by two-fold serial dilution method. The following applies: CNCTC 330/88, 336 h, time 14 day. In outline:
(§1)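 M. avium CNCTC 330/88 (stock suspension dilution 10−5) grown in Šula's semisynthetic liquid medium; two-fold serial dilutions 1000 to 1 μM from DMSO stocks (final DMSO 1.0% v/v); final load 1.5 × 10^5 CFU mL−1; MIC read visually as lowest concentration giving complete growth inhibition after 14 and 21 days.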

For test [4], the system named is Mycobacterium avium. The test can be described thus: Antimycobacterial activity against INH/RIF/rifabutin/OFX/EMB resistant Mycobacterium avium CNCTC 330/88 assessed as bacterial growth inhibition incubated for 21 days by two-fold serial dilution method. Conditions: CNCTC 330/88, 504 h, time 21 day. In outline:
as §1

Test [5] has as its system Mycobacterium kansasii. The test can be described thus: Antimycobacterial activity against INH/RIF/rifabutin/OFX/EMB Mycobacterium kansasii CNCTC 6509/96 clinical isolate assessed as bacterial growth inhibition incubated for 7 days by two-fold serial dilution method. Conditions: CNCTC 6509/96, 168 h, time 7 day. Summed up: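 Šula's liquid semisynthetic medium; M. kansasii clinical isolate 6509/96 used at stock dilution 10−4, final ~1.5 × 10^5 CFU mL−1. Two-fold dilutions ran 1000–1 μM with final DMSO 1.0% (v/v). MIC was read visually as complete growth inhibition after 7, 14 and 21 days.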

Test [6] concerns Mycobacterium kansasii. Nature of the test: Antimycobacterial activity against multi-drug resistant Mycobacterium kansasii CNCTC 6509/96 clinical isolate assessed as bacterial growth inhibition incubated for 14 days by two-fold serial dilution method. Conditions: CNCTC 6509/96, 336 h, time 14 day. Summed up:
(§2)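 M. kansasii clinical isolate 6509/96 (stock dilution 10−4) in Šula's semisynthetic liquid medium; two-fold serial dilutions 1000 to 1 μM, DMSO final 1.0% v/v; final load 1.5 × 10^5 CFU mL−1; MIC read visually as complete growth inhibition at 7, 14 and 21 days.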

Test [7] relates to Mycobacterium kansasii. Nature of the test: Antimycobacterial activity against multi-drug resistant Mycobacterium kansasii clinical isolate CNCTC 6509/96 assessed as bacterial growth inhibition incubated for 21 days by two-fold serial dilution method. Conditions: CNCTC 6509/96, 504 h, time 21 day. In outline:
as §2

≈ marks a conversion by molar mass, not a printed value.

Consider `O=C(O)/C=N/NC(=O)c1ccncc1`, for which the minimal inhibitory concentration (MIC) is 0.25 µM (≈ 0.0483 µg/mL) in test [1]; 0.5 µM (≈ 0.0966 µg/mL) in test [2]; 250 µM (≈ 48.3 µg/mL) in the test with Mycobacterium avium [3]; above 250 µM with Mycobacterium avium [4]; 4 µM (≈ 0.773 µg/mL) in the test on Mycobacterium kansasii [5]; 4 µM (≈ 0.773 µg/mL) in the test with Mycobacterium kansasii [6]. In addition, in the test with Mycobacterium kansasii [7], the MIC was 8 µM (≈ 1.55 µg/mL).

For the compound `Cc1cc(C)nc(NS(=O)(=O)c2ccc(NC(=O)/C=N/NC(=O)c3ccncc3)cc2)n1`, the minimum inhibitory concentration (MIC) in test [1] was 1 µM (≈ 0.453 µg/mL); in test [2], 2 µM (≈ 0.907 µg/mL); with Mycobacterium avium [3] it was 1000 µM (≈ 453 µg/mL); in the test on Mycobacterium avium [4], at least 1000 µM; in the test with Mycobacterium kansasii [5], 8 µM (≈ 3.63 µg/mL); with Mycobacterium kansasii [6] it was 16 µM (≈ 7.26 µg/mL). The minimum inhibitory concentration (MIC) in the test on Mycobacterium kansasii [7] is 16 µM (≈ 7.26 µg/mL).

Regarding `Nc1ccc(S(=O)(=O)Nc2ccc(Oc3ccc(Cl)cc3)c(Cl)c2)cc1`, the minimum inhibitory concentration (MIC) (in test [1]; in test [2]; in the test on Mycobacterium avium [3]; in the test on Mycobacterium avium [4]; with Mycobacterium kansasii [5]; in the test on Mycobacterium kansasii [6]) was 125 µM (≈ 51.2 µg/mL) each time. Also, the MIC in the test with Mycobacterium kansasii [7] is 125 µM (≈ 51.2 µg/mL).

With `O=C(/C=N/NC(=O)c1ccncc1)NNC(=O)c1ccncc1`, the MIC in test [1] was 1 µM (≈ 0.312 µg/mL); in test [2], 2 µM (≈ 0.625 µg/mL); in the test on Mycobacterium avium [3], 1000 µM (≈ 312 µg/mL); in the test with Mycobacterium avium [4] it was above 1000 µM; in the test with Mycobacterium kansasii [5], 8 µM (≈ 2.5 µg/mL); with Mycobacterium kansasii [6] it was 16 µM (≈ 5 µg/mL). In the test on Mycobacterium kansasii [7], the MIC came out at 16 µM (≈ 5 µg/mL).

As to `O=C(/C=N/NC(=O)c1ccncc1)Nc1ccc(S(=O)(=O)Nc2ncccn2)cc1`, the MIC in test [1] was 1 µM (≈ 0.425 µg/mL); in test [2] it was 2 µM (≈ 0.851 µg/mL); with Mycobacterium avium [3] it was 500 µM (≈ 213 µg/mL); with Mycobacterium avium [4], 500 µM (≈ 213 µg/mL); in the test on Mycobacterium kansasii [5], 8 µM (≈ 3.4 µg/mL); with Mycobacterium kansasii [6], 16 µM (≈ 6.81 µg/mL). Further, the minimal inhibitory concentration (MIC) in the test with Mycobacterium kansasii [7] worked out at 16 µM (≈ 6.81 µg/mL).

`C/C(=N\NC(=O)c1ccncc1)C(=O)Nc1ccc(NC(=O)/C(C)=N/NC(=O)c2ccncc2)cc1`: the MIC stood at 64 µM (≈ 31.1 µg/mL) in test [1]; 64 µM (≈ 31.1 µg/mL) in test [2]; 250 µM (≈ 122 µg/mL) with Mycobacterium avium [3]; 250 µM (≈ 122 µg/mL) in the test with Mycobacterium avium [4]; 250 µM (≈ 122 µg/mL) in the test with Mycobacterium kansasii [5]; 250 µM (≈ 122 µg/mL) with Mycobacterium kansasii [6]. Also, in the test with Mycobacterium kansasii [7], the minimum inhibitory concentration (MIC) was 250 µM (≈ 122 µg/mL).

As for `Nc1ccc(S(=O)(=O)Nc2ccc(-c3ccccc3)cc2)cc1`, the minimal inhibitory concentration (MIC) in test [1] was 500 µM (≈ 162 µg/mL); in test [2], 500 µM (≈ 162 µg/mL); with Mycobacterium avium [3], at least 1000 µM; in the test with Mycobacterium avium [4], at least 1000 µM; with Mycobacterium kansasii [5], 250 µM (≈ 81.1 µg/mL); with Mycobacterium kansasii [6] it was 250 µM (≈ 81.1 µg/mL). Further, the MIC in the test with Mycobacterium kansasii [7] is 500 µM (≈ 162 µg/mL).

`Nc1ccc(S(=O)(=O)Nc2ccc(Oc3ccc(Cl)cc3)cc2)cc1`: the MIC stood at 250 µM (≈ 93.7 µg/mL) in test [1]; 500 µM (≈ 187 µg/mL) in test [2]; 1000 µM (≈ 375 µg/mL) in the test with Mycobacterium avium [3]; 1000 µM (≈ 375 µg/mL) in the test on Mycobacterium avium [4]; 250 µM (≈ 93.7 µg/mL) in the test with Mycobacterium kansasii [5]; 500 µM (≈ 187 µg/mL) in the test on Mycobacterium kansasii [6]. Also, in the test with Mycobacterium kansasii [7], the MIC worked out at 500 µM (≈ 187 µg/mL).

As to `Nc1ccc(S(=O)(=O)Nc2ccccc2Oc2ccccc2)cc1`, the MIC in test [1] worked out at 250 µM (≈ 85.1 µg/mL); in test [2], 250 µM (≈ 85.1 µg/mL); in the test with Mycobacterium avium [3] it was 500 µM (≈ 170 µg/mL); in the test on Mycobacterium avium [4], 1000 µM (≈ 340 µg/mL); in the test with Mycobacterium kansasii [5], 500 µM (≈ 170 µg/mL); in the test with Mycobacterium kansasii [6], 500 µM (≈ 170 µg/mL). Moreover, in the test on Mycobacterium kansasii [7], the minimal inhibitory concentration (MIC) was found to be 500 µM (≈ 170 µg/mL).

In general, MIC refers to the least concentration at which growth counts as inhibited.

Values taken from ChEMBL document CHEMBL6177921, “Enhancing the antimycobacterial efficacy of pyridine-4-carbohydrazide: linkage to additional antimicrobial agents via oxocarboxylic acids” (RSC Med Chem, 2025).
